ADAM17 inh: inhibits human ADAM17; P78536; inhibition, % at 6.95 µM; actives 0.83% (n = 370,000); recombinant ADAM17, EDANS/DABCYL FRET peptide cleavage; AID 720648;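 active = inhibition above the mean of compounds lying between control limits plus 3 SD, set per campaign, cut at about 8.5% in these data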;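 note: 0% = DMSO-only wells as the low control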
CaV13 ICDI inh: Disruptors of the CACNA1D IQ motif to Ca2+-dependent inactivation inhibitor domain association, primary screening, Förster resonance energy transfer in intact living … | AID 743397 | HEK cells, CFP/YFP FRET ICDI-IQ, plate reader, 10 min; percent FRET-ratio fall versus neutral wells | inhibition, % at 12.3 µM | actives 0.098% (n = 340,000);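 active = mean replicate inhibition of at least 30% and at least 1% of replicates passing that level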;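 note: 0% = median of the neutral control wells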
ADAM10 inh: inhibits human ADAM10 | recombinant ADAM10, EDANS/DABCYL FRET peptide cleavage, 3 h | inhibition, % at 7 µM | actives 0.62% (n = 370,000);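 active = inhibition above a per-campaign cutoff equal to the mean of compounds falling between control-based bounds plus 3 SD, cut at about 20% in these data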;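 note: 0% = DMSO wells while the 100% control is not disclosed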
Arrestin-AP2 inh: blocks beta-arrestin peptide binding to AP2 adaptin | FITC-arrestin peptide / GST-AP2 beads, flow cytometry; AP2 beta2 appendage carries R879A mutation | actives 0.31% (n = 340,000) | inhibition, % at 10 µM;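 active = inhibition above a set limit, near 3 SD of compounds lacking own fluorescence, cut at about 54% in these data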;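 note: plate controls were DMSO wells for no effect and 5 µM unlabelled arrestin peptide for full effect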
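System: GST-AP2 R879A glutathione beads. Medium: PBS with 0.05% Tween 20 and 0.1% BSA. Also added: FITC-arrestin peptide, 50 nM. Incubation: 12 min plus 1 h, RT. Measured by: high-throughput flow cytometry of beads, ex 488, em 535 nm. Evaluation: percent drop in bead-associated FITC signal.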
FAS TE block: blocks the thioesterase domain of human fatty acid synthase; recombinant FAS-TE, OMFH fluorogenic substrate, fluorescence endpoint; inhibition, % at 15 µM; actives 0.67% (n = 360,000); AID 602261;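 active = compounds whose normalised, plate-corrected inhibition of enzyme fluorescence in the single-dose primary screen is 50% or more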;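 note: 0% = DMSO with enzyme and 100% = substrate without enzyme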
CendR NRP1 mod: NRP-1/CendR interaction modulation; inhibition, % at 25 µM; FAM-RPARPAR peptide binding to NRP-1, fluorescence polarization; O14786; actives 0.85% (n = 360,000);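 active = inhibition or corrected inhibition above about 18%, plus a signal ratio from 0.5 to 1.5, limit read from the data, passing the limit was not always enough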
Target sequence (O14786 whole entry, looked up): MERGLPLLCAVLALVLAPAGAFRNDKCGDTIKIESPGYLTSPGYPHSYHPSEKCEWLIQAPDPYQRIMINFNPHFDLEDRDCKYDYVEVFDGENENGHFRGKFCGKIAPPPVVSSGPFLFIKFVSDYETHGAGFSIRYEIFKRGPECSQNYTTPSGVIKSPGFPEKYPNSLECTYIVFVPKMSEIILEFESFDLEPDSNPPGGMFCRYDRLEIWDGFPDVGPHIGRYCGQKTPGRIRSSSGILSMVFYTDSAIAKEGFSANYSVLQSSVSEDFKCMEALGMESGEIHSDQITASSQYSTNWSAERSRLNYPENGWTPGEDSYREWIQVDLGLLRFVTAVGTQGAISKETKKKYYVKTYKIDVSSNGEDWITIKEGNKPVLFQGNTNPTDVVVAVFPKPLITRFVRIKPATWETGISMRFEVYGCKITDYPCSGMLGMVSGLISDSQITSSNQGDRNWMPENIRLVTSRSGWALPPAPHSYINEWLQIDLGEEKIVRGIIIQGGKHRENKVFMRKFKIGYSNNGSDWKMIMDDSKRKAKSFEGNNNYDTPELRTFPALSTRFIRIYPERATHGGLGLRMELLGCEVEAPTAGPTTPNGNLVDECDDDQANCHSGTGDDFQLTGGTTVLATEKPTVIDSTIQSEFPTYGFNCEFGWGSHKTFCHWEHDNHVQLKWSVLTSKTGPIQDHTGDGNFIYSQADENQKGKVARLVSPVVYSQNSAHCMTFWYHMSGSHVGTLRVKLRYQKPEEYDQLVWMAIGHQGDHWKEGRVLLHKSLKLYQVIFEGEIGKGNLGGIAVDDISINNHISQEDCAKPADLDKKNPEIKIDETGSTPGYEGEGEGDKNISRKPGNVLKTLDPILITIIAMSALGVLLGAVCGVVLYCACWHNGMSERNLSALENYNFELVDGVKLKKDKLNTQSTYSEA
Numbers without * were called inactive; . = no result shown. Compounds with a hit are over-represented: about 2.9% of the library has one in this group of screens.

SMILES | ADAM17 inh | CaV13 ICDI inh | ADAM10 inh | Arrestin-AP2 inh | FAS TE block | CendR NRP1 mod
COc1ccc(NCc2nnc(SCC(=O)NCc3ccccc3)n2-c2ccccc2OC)cc1 | -3 | . | 8 | -2 | -4 | 29*
CCC(=O)N1CCC1(C)C(=O)NS(=O)(=O)c1cccc(C#N)c1 (stereo not given) | -2 | -8 | -8 | . | -2 | -1
COc1ccc(OC)c(Nc2nc3nonc3nc2N2CCCCC2)c1 | -1 | -8 | 6 | 24 | -9 | 49*
COC(=O)[C@]12C[C@H](CC(=O)NCCCN3CCCC3=O)C(=O)N(Cc3cccc4ccccc34)C1=C[C@H](C(C)C)O[C@@H]2C1CC1 | -5 | . | -4 | . | . | .
O=C(NC(=S)Nc1ccccc1N1CCCC1)c1ccco1 | -7 | -19 | -22 | 9 | 4 | 28*
Cc1ccc(S(=O)(=O)/N=C2\C=C(Nc3cccc(C(=O)O)c3)C(=O)c3ccccc32)c(C)c1 | -3 | -3 | -4 | 10 | 14 | 38*
CSc1ccc(NC(=O)C2(C)CCN2C(=O)c2ccccc2CCc2ccccc2)cc1 (stereo not given) | 7 | -6 | 7 | . | 22 | 42*
C[C@@H]1[C@@H](O)C[C@@]2(C[C@H](O)c3cc(Cl)ccc3O2)O[C@H]1c1ccccc1Cl | 6 | . | 6 | . | . | .
Cc1cc2c(N)cccc2nn1 | -5 | -4 | 0 | 27 | -3 | 41*
COc1ccccc1NC(=O)C1=C(C)NC(=O)NC1c1ccccc1F (stereo not given) | -1 | -7 | -19 | 4 | -4 | 20*
COC(=O)C[C@H]1c2cc(C(F)(F)F)ccc2S(=O)(=O)N1Cc1ccc(OC)cc1 | 3 | -10 | 7 | -5 | 32 | 22
Cc1cc(CNC(=O)c2ccc3c(c2)OCO3)c2ccccc2n1 | -1 | 152* | -1 | 3 | -7 | -6
C[C@@H]1CN(c2ccc(N3CCNC[C@H]3C)cc2C#N)C[C@H](C)O1 | -11 | -7 | -54 | . | . | .
O=C(NCc1ccccc1)C1CCC1 | 0 | -5 | 5 | -2 | -11 | 40*
COc1ccc(CNC(=O)C2(CC3CC(c4ccccc4)=NO3)CCN(C(=O)C3CCCC3)CC2)cc1 (stereo not given) | 0 | -11 | 8 | 4 | 3 | -13
COCC1CCN(C(=O)C2CCC(=O)N(Cc3cccc(F)c3)C2)CC1 (stereo not given) | -1 | -6 | -3 | -19 | -6 | 26*
Cc1ccc2nc(N3CCN(C)CC3)c(C=O)c(=O)n2c1 | -49 | -3 | -122 | -12 | -3 | 22*
COc1ccc(OCC(=O)O/N=C(\N)Cc2ccc(Cl)cc2Cl)cc1 | 3 | . | 12 | 3 | 6 | 46*
CN1C2=N[C@H](c3ccc(Br)cc3)CC(=O)N2/C(=C\c2ccccc2)[C@@H]1c1ccccc1 | 5 | . | 12 | . | . | .
COc1ccccc1C(=O)N(CCN(C)C)c1nc2cc(C)cc(C)c2s1 | -1 | 5 | 1 | -11 | -2 | 2
NNC(=O)c1ccc(N2CCCCCC2)c([N+](=O)[O-])c1 | 2 | 3 | 10 | 3 | -5 | 31*
O=C(O)CSc1nnc(-c2ccc(Cl)cc2Cl)n1-c1ccc(Cl)cc1 | -2 | -7 | 0 | 9 | -8 | 26*
Cc1ccc(/C=C2/NC(=O)N(Cc3ccccc3)C2=O)s1 | -3 | -4 | 1 | 5 | -32 | -162
C[C@@H]1CCN(C2CC2)S(=O)(=O)c2ccc(N3CC[C@@H](N(C)C)C3)cc2O1 | -5 | . | -1 | . | . | .
